In ChEMBL document CHEMBL3621120, “Discovery of ((4-(5-(Cyclopropylcarbamoyl)-2-methylphenylamino)-5-methylpyrrolo[1,2-f][1,2,4]triazine-6-carbonyl)(propyl)carbamoyloxy)methyl-2-(4-(phosphonooxy)phenyl)acetate (BMS-751324), a Clinical Prodrug of p38α MAP Kinase Inhibitor” (J Med Chem, 2015):
In brackets after ≈: the same amount, converted by molar mass. One block for each compound: values may come before it.

What was measured:
[1] = Cmax in cynomolgus monkey at 10 mg/kg, po after 24 hrs by LC/MS/MS method; format: ADME, organism-based, Macaca fascicularis; design: dose 10 mg/kg, route oral; conditions: in vivo
Rattus norvegicus [2] = assay: Bioavailability in Sprague-Dawley rat at 100 mg/kg, po after 24 hrs by LC/MS/MS method; format: ADME, organism-based; conditions: in vivo
Caco-2 [3] = assay: Drug level in apical side of human Caco2 cells assessed as BMS-582949 level incubated at 37 degC for 2 hrs; format: ADME, cell-based; conditions: caco-2, 2 h
How it was run: (§1)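 Compounds loaded on apical side of Caco-2 monolayers and incubated at 37 °C for 2 h; prodrug, intermediate and parent measured on apical and basal sides.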

[4] = Bioavailability in Sprague-Dawley rat at 10 mg/kg, po after 24 hrs by LC/MS/MS method; format: ADME, organism-based; conditions: in vivo
[5] = AUC in cynomolgus monkey at 10 mg/kg, po after 24 hrs by LC/MS/MS method; format: ADME, organism-based, Macaca fascicularis; design: dose 10 mg/kg, time < 24 hr, route oral; conditions: in vivo
Caco-2 [6] = assay: Drug level in basal side of human Caco2 cells assessed as BMS-582949 level incubated at 37 degC for 2 hrs; format: ADME, cell-based; conditions: caco-2, 2 h; how it was run: as §1
[7] = Bioavailability in Sprague-Dawley rat at 1 mg/kg, po after 24 hrs by LC/MS/MS method; format: ADME, organism-based; conditions: in vivo
[8] = Solubility in pH 6.5 solution; conditions: buffer
Rattus norvegicus [9] = assay: Inhibition of LPS-induced TNFalpha level in Lewis rat at 0.03 to 10 mg/kg, po dosed 1 hr before LPS challenge and measured 90 mins post LPS challenge by ELISA method; format: functional
How it was run: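 Male Lewis rats (200-250 g) dosed orally 1 h before IP injection of 10ug E. coli O111:B4 LPS in 1.0 mL sterile saline; prodrug as suspension in 0.75% Methocel, 0.1% Tween 80, parent in PEG 300, controls given vehicle. Blood taken 90 min after LPS; serum TNF measured by ELISA; ED50 expressed as parent equivalent.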

[10] = Cmax in Sprague-Dawley rat at 10 mg/kg, po after 24 hrs by LC/MS/MS method; format: ADME, organism-based; design: dose 10 mg/kg, route oral; conditions: in vivo
[11] = Bioavailability in cynomolgus monkey at 10 mg/kg, po after 24 hrs by LC/MS/MS method; format: ADME, organism-based, Macaca fascicularis; conditions: in vivo
[12] = AUC (0 to 24 hrs) in Lewis rat adjuvant arthritis model at 1 mg/kg, po bid beginning on day 11 post adjuvant challenge; format: ADME, organism-based; design: dose 1 mg/kg, time < 24 hr, route oral; conditions: in vivo
Rattus norvegicus [13] = assay: Inhibition of paw swelling in Lewis rat adjuvant arthritis model assessed as reduction in hind paw volume at 3 mg/kg, po bid beginning on day 11 post adjuvant challenge by volume displacement plethysmometry method relative to control; format: functional; conditions: 264 h
How it was run: (§2)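 Male Lewis rats given complete Freund's adjuvant on day 1; from day 11 compounds dosed orally BID in 0.5 mL vehicle (prodrug as aqueous suspension in 0.75% Methocel, 0.1% Tween 80; parent in PEG 300). Paw volume measured 3 times per week for rest of study; paw swelling inhibition reported.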

[14] = AUC in Sprague-Dawley rat at 1 mg/kg, po after 24 hrs by LC/MS/MS method; format: ADME, organism-based; design: time < 24 hr, dose 1 mg/kg, route oral; conditions: in vivo
[15] = AUC in Sprague-Dawley rat at 10 mg/kg, po after 24 hrs by LC/MS/MS method; format: ADME, organism-based; design: time < 24 hr, dose 10 mg/kg, route oral; conditions: in vivo
[16] = Cmax in Sprague-Dawley rat at 100 mg/kg, po after 24 hrs by LC/MS/MS method; format: ADME, organism-based; design: dose 100 mg/kg, route oral; conditions: in vivo
[17] = AUC in Sprague-Dawley rat at 100 mg/kg, po after 24 hrs by LC/MS/MS method; format: ADME, organism-based; design: time < 24 hr, dose 100 mg/kg, route oral; conditions: in vivo
[18] = Solubility in pH 1.2 solution; conditions: buffer
Rattus norvegicus [19] = assay: Inhibition of paw swelling in Lewis rat adjuvant arthritis model assessed as reduction in hind paw volume at 1 mg/kg, po bid beginning on day 11 post adjuvant challenge by volume displacement plethysmometry method relative to control; format: functional; conditions: 264 h; how it was run: as §2
[20] = AUC (0 to 24 hrs) in Lewis rat adjuvant arthritis model at 3 mg/kg, po bid beginning on day 11 post adjuvant challenge; format: ADME, organism-based; design: dose 3 mg/kg, time < 24 hr, route oral; conditions: in vivo
[21] = Cmax in Sprague-Dawley rat at 1 mg/kg, po after 24 hrs by LC/MS/MS method; format: ADME, organism-based; design: dose 1 mg/kg, route oral; conditions: in vivo
[22] = Stability in pH 1 solution assessed as half-life at 37 degC; format: physicochemical
[23] = Stability in pH 3.1 solution assessed as half-life at 37 degC; format: physicochemical
[24] = Stability in pH 7.4 solution assessed as half-life at 37 degC; format: physicochemical
[25] = Chemical stability of the compound in acidic pH solution; format: physicochemical
[26] = Chemical stability of the compound in neutral pH solution; format: physicochemical
Liver carboxylesterase [27] = target: T1, Liver carboxylesterase (Sus scrofa, UniProt Q29550); assay: Stability assessed as porcine liver esterase-mediated drug degradation by measuring compound remaining level in pH 7.4 potassium phosphate buffer at 10 uM incubated for 1 hr by LC/MS/MS; format: ADME, tissue-based; conditions: pig, read-out: Stability
T1 sequence (Q29550 whole entry): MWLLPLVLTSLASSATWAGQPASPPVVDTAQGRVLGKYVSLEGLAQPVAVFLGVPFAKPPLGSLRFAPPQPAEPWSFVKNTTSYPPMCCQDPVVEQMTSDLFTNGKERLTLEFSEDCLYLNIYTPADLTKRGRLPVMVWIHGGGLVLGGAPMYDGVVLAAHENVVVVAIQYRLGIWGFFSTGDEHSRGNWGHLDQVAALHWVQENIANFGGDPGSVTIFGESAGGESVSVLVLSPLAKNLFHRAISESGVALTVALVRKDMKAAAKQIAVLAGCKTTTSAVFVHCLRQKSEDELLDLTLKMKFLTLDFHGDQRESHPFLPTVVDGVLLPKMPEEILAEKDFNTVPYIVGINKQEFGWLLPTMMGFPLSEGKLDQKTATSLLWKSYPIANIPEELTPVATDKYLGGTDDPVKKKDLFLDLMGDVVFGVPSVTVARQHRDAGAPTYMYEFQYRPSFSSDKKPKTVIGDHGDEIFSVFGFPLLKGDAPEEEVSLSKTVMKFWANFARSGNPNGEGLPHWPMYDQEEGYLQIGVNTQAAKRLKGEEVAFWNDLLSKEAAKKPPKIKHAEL
How it was run: (§3)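 Porcine liver esterase with substrate at 10 µM in 89 mM potassium phosphate pH 7.4, 37 °C. Reaction started by adding compound. Aliquots taken at 0, 15, 30 and 60 min and quenched with acetonitrile. After centrifugation at 4 °C, percent remaining quantified by LC/MS/MS.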

[28] = Chemical stability of the compound in pH 7.4 potassium phosphate buffer at 10 uM incubated for 0.25 hrs by LC/MS/MS method; format: physicochemical; conditions: read-out: Stability
How it was run: (§4)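 Compound at 10 µM in 89 mM potassium phosphate buffer, pH 7.4, 37 °C, incubated with or without porcine liver esterase; started by compound addition, aliquots at 0, 15, 30, 60 min, acetonitrile added, centrifuged at 4 °C, remaining compound measured by LC/MS/MS.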

Caco-2 [29] = assay: Drug level in apical side of human Caco2 cells incubated at 37 degC for 2 hrs; format: ADME, cell-based; conditions: caco-2, 2 h; how it was run: as §1
Liver carboxylesterase [30] = target: T1, Liver carboxylesterase; assay: Stability assessed as porcine liver esterase-mediated drug degradation by measuring compound remaining level in pH 7.4 potassium phosphate buffer at 10 uM incubated for 0.25 hrs by LC/MS/MS; format: ADME, tissue-based; conditions: pig, read-out: Stability; how it was run: as §3
[31] = Chemical stability of the compound in pH 7.4 potassium phosphate buffer at 10 uM incubated for 0.5 hrs by LC/MS/MS method; format: physicochemical; conditions: read-out: Stability; how it was run: as §4
Liver carboxylesterase [32] = target: T1, Liver carboxylesterase; assay: Stability assessed as porcine liver esterase-mediated drug degradation by measuring compound remaining level in pH 7.4 potassium phosphate buffer at 10 uM incubated for 0.5 hrs by LC/MS/MS; format: ADME, tissue-based; conditions: pig, read-out: Stability; how it was run: as §3
[33] = Chemical stability of the compound in pH 7.4 potassium phosphate buffer at 10 uM incubated for 1 hr by LC/MS/MS method; format: physicochemical; conditions: read-out: Stability; how it was run: as §4
[34] = Chemical Stability of the compound in pH 1 solution; format: physicochemical; conditions: buffer

- Cmax [1]: 1000 nM
- F (Rattus norvegicus [2]): 4.3%
- Drug uptake (Caco-2 [3]): Active
- bioavailability [4]: 31%
- AUC at 24 h [5]: 7.6 µM·h
- Drug uptake (Caco-2 [6]): Active
- bioavailability [7]: 55%
- solubility [8]: 3 µg/mL (≈ 7.38 µM)
- Cmax [10]: 4300 nM
- bioavailability [11]: 16%
- AUC at 24 h [12]: 6.7 µM·h
- AUC at 24 h [14]: 4.2 µM·h
- AUC at 24 h [15]: 23 µM·h
- Cmax [16]: 3000 nM
- AUC at 24 h [17]: 3 µM·h
- solubility [18]: 280 µg/mL (≈ 689 µM)
- AUC at 24 h [20]: 25.3 µM·h
- Cmax [21]: 800 nM
Compound: CCCNC(=O)c1cn2ncnc(Nc3cc(C(=O)NC4CC4)ccc3C)c2c1C [BMS-582949]
- ED50 (Rattus norvegicus [9]): 0.88 mg
- inhibition in vivo at 3 mg/kg (Rattus norvegicus [13]): 35%
- inhibition in vivo at 1 mg/kg (Rattus norvegicus [19]): 27%

- half-life [22]: < 0.25 h
- half-life [23]: < 0.25 h
- half-life [24]: 257 h
Compound: CCCNC(=O)c1cn2ncnc(Nc3cc(C(=O)N(COP(=O)(O)O)C4CC4)ccc3C)c2c1C.CCN(C(C)C)C(C)C

- Stability [25]: Stable
- Stability [26]: Stable
Compound: CCCN(C(=O)OCOC(=O)/C=C/C(=O)O)C(=O)c1cn2ncnc(Nc3cc(C(=O)NC4CC4)ccc3C)c2c1C

- remaining at 1 h, 10 µM (Liver carboxylesterase [27]): 5.8%
- remaining at 0.25 h, 10 µM [28]: 100%
- Drug uptake (Caco-2 [29]): Active
- remaining at 0.25 h, 10 µM (Liver carboxylesterase [30]): 8.2%
- remaining at 0.5 h, 10 µM [31]: 93%
- remaining at 0.5 h, 10 µM (Liver carboxylesterase [32]): 6.9%
- remaining at 1 h, 10 µM [33]: 75%
Compound: CCCN(C(=O)OCOC(=O)Cc1ccc(O)cc1)C(=O)c1cn2ncnc(Nc3cc(C(=O)NC4CC4)ccc3C)c2c1C

- half-life [22]: < 0.25 h
- half-life [23]: < 0.25 h
- half-life [24]: 20 h
Compound: CCCNC(=O)c1cn2ncnc(N(COP(=O)([O-])O)c3cc(C(=O)NC4CC4)ccc3C)c2c1C.[Na+]

- half-life [22]: < 0.25 h
- half-life [23]: < 0.25 h
- half-life [24]: 54 h
Compound: CCCN(COP(=O)(O)O)C(=O)c1cn2ncnc(Nc3cc(C(=O)NC4CC4)ccc3C)c2c1C.CCN(C(C)C)C(C)C

- Stability [34]: Stable
- Stability [26]: Unstable
Compound: CCCN(C(=O)OCOP(=O)(O)O)C(=O)c1cn2ncnc(Nc3cc(C(=O)NC4CC4)ccc3C)c2c1C
